Test results: ChEMBL document CHEMBL1165971, “Structures and antimicrobial activities of pyridoacridine alkaloids isolated from different chromotypes of the ascidian Cystodytes dellechiajei” (2010)
In brackets after ≈: the same amount, converted by molar mass.

Legend:
[1] = tested on: Micrococcus luteus; test: Antibacterial activity against Micrococcus luteus after 24 hrs by liquid growth inhibition assay; format: functional
Method in brief: (§1)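 Liquid growth inhibition (NCCLS-based broth method). Compounds dissolved in DMSO and liquid medium, incubated with bacteria at 2 × 10^8 cells/mL in PB medium (Bacto-tryptone 1%, NaCl 0.5%, pH 7.5), 35 °C, 24 h, constant agitation. Triplicate wells. Growth read as absorbance at 620 nm; MIC taken as lowest concentration inhibiting growth.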

[2] = tested on: Escherichia coli; test: Antibacterial activity against Escherichia coli after 24 hrs by liquid growth inhibition assay; format: functional; method in brief: as §1

Compound | MIC [1] | MIC [2]
NCCc1c2c(c3nccc4c3c1Nc1ccccc1-4)NC(=O)CS2 | 4.5 µM (≈ 1.57 µg/mL) | 1.1 µM (≈ 0.383 µg/mL)
O=C1c2c(O)ccnc2-c2nccc3c2c1nc1ccccc13 | 10.5 µM (≈ 3.14 µg/mL) | 2.6 µM (≈ 0.778 µg/mL)
NCCc1c2c3c(ccnc3c3ncsc13)-c1ccccc1N2 | 2.5 µM (≈ 0.796 µg/mL) | 2.5 µM (≈ 0.796 µg/mL)
O=C1c2cccnc2-c2nccc3c2c1nc1ccccc13 [ASCIDIDEMIN] | 0.3 µM (≈ 0.085 µg/mL) | 0.2 µM (≈ 0.0567 µg/mL)
N=C1C2=C(NCCC2=O)c2nccc3c2c1nc1ccccc13 [CYSTODIMINE A] | 2.4 µM (≈ 0.721 µg/mL) | 1.2 µM (≈ 0.36 µg/mL)
N=C1C2=C(NCCC2=O)c2nccc3c2c1nc1ccc(O)cc13 [CYSTODIMINE B] | 10.5 µM (≈ 3.32 µg/mL) | 2.6 µM (≈ 0.822 µg/mL)
CC(=O)NCCc1c2c3c(ccnc3c3ncsc13)-c1ccccc1N2 [KUANONIAMINE D] | 17.4 µM (≈ 6.27 µg/mL) | 2.2 µM (≈ 0.793 µg/mL)
CC(=O)NCCc1c2c(c3nccc4c3c1Nc1ccccc1-4)NC(=O)CS2 [SHERMILAMINE B] | 8 µM (≈ 3.12 µg/mL) | 2 µM (≈ 0.781 µg/mL)
GENTAMICIN | 0.02 µM | 0.08 µM
